From ChEMBL document CHEMBL1629690, “Development of hexadecyloxypropyl tenofovir (CMX157) for treatment of infection caused by wild-type and nucleoside/nucleotide-resistant HIV” (Antimicrob Agents Chemother, 2010)

What follows are molecules tested on Human immunodeficiency virus 1 (assay: Antiviral activity against HIV1 isolate 194 harboring reverse transcriptase M41L/T215Y/M184V mutant gene by phenosense assay). Conditions: Human immunodeficiency virus 1, isolate 194.
Format: functional, organism-based
Outline: (§1)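 Recombinant-virus PhenoSense HIV assay run on a panel of 30 NRTI-resistant HIV-1 mutants and two wild-type viruses. Each virus is tested across increasing drug concentrations to give an inhibition curve and EC50. Fold change is the test recombinant EC50 divided by the EC50 of the drug-sensitive wild-type reference virus.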

**Q.** How did the EC50 turn out when `Cc1cn([C@H]2C=C[C@@H](CO)O2)c(=O)[nH]c1=O` [STAVUDINE] was run?
**A.** Its EC50 is 860 nM.

The molecules below were run on Human immunodeficiency virus 1 (assay: Antiviral activity against HIV1 isolate 070 harboring reverse transcriptase 65R/S68G mutant gene by phenosense assay). Conditions: Human immunodeficiency virus 1, isolate 070.
Format: functional, organism-based
Outline: as §1

**Q.** For `Cc1cn([C@H]2C=C[C@@H](CO)O2)c(=O)[nH]c1=O` [STAVUDINE], which EC50 is on record?
**A.** Its EC50 is 770 nM.

The molecules below were run on Human immunodeficiency virus 1 (assay: Antiviral activity against HIV1 isolate 206 harboring reverse transcriptase D67N/K70R mutant gene by phenosense assay). Conditions: Human immunodeficiency virus 1, isolate 206.
Format: functional, organism-based
Outline: (§2)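 PhenoSense HIV recombinant virus assay: patient-derived HIV-1 with major NRTI resistance mutations tested against increasing drug concentrations to give inhibition curves. EC50 is the concentration giving 50% inhibition. Fold change is the test recombinant EC50 divided by the EC50 of a drug-sensitive wild-type reference virus. Panel of 30 NRTI-resistant isolates plus two wild-type viruses.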

**Q.** Which EC50 does the source give for `Cc1cn([C@H]2C=C[C@@H](CO)O2)c(=O)[nH]c1=O` [STAVUDINE] here?
**A.** The EC50 was 780 nM.

The molecules below were run on Human immunodeficiency virus 1 (assay: Antiviral activity against HIV1 isolate 174 harboring reverse transcriptase M184V mutant gene obtained as site-directed mutant of NL4-3 by phenosense assay relative to wild type). Conditions: not given.
Format: functional
Outline: as §1

**Q.** Which “fold change (FC)” value does the source give for `Cc1cn([C@H]2C=C[C@@H](CO)O2)c(=O)[nH]c1=O` [STAVUDINE] here?
**A.** Its value is 0.68.

Each molecule was assayed on Human immunodeficiency virus 1 (assay: Antiviral activity against HIV1 isolate 153 harboring reverse transcriptase L74V mutant gene by phenosense assay relative to wild type). Conditions: not given.
Format: functional
Outline: as §1

**Q.** `Cc1cn([C@H]2C=C[C@@H](CO)O2)c(=O)[nH]c1=O` [STAVUDINE] was tested. Which “fold change (FC)” value did it give?
**A.** The value was 1.

Each molecule was assayed on Human immunodeficiency virus 1 (assay: Antiviral activity against HIV1 isolate 215 harboring reverse transcriptase D67N/K70E mutant gene by phenosense assay relative to wild type). Conditions: not given.
Format: functional
Outline: as §2

**Q.** Which “fold change (FC)” value does the source give for `Cc1cn([C@H]2C=C[C@@H](CO)O2)c(=O)[nH]c1=O` [STAVUDINE] here?
**A.** Its value is 0.94.

These molecules were tested on Human immunodeficiency virus 1 (assay: Antiviral activity against HIV1 isolate 067 harboring reverse transcriptase A62V/D67G/T69SVG/V75I/T215I mutant gene by phenosense assay relative to wild type). Conditions: not given.
Format: functional
Outline: as §1

**Q.** How did the “fold change (FC)” value turn out when `Cc1cn([C@H]2C=C[C@@H](CO)O2)c(=O)[nH]c1=O` [STAVUDINE] was run?
**A.** The value was 11.

The molecules below were run on Human immunodeficiency virus 1 (assay: Antiviral activity against HIV1 isolate 192 harboring reverse transcriptase M41L/T215Y mutant gene by phenosense assay). Conditions: Human immunodeficiency virus 1, isolate 192.
Format: functional, organism-based
Outline: as §1

**Q.** With `Cc1cn([C@H]2C=C[C@@H](CO)O2)c(=O)[nH]c1=O` [STAVUDINE] as the molecule, how does the EC50 read?
**A.** The EC50 was 840 nM.

Each molecule was assayed on Human immunodeficiency virus 1 (assay: Antiviral activity against HIV1 isolate 200 harboring reverse transcriptase M41L/L210W/T215Y mutant gene by phenosense assay relative to wild type). Conditions: not given.
Format: functional
Outline: as §1

**Q.** For `Cc1cn([C@H]2C=C[C@@H](CO)O2)c(=O)[nH]c1=O` [STAVUDINE], which “fold change (FC)” value is on record?
**A.** The value was 2.1.

What follows are molecules tested on Human immunodeficiency virus 1 (assay: Antiviral activity against HIV1 isolate 160 harboring reverse transcriptase S68G/V75(I/T)/F77L/Y115F/F116Y /Q151M mutant gene by phenosense assay relative to wild type). Conditions: not given.
Format: functional
Outline: as §1

**Q.** For `Cc1cn([C@H]2C=C[C@@H](CO)O2)c(=O)[nH]c1=O` [STAVUDINE], which “fold change (FC)” value is on record?
**A.** Its value is 9.3.

What follows are molecules tested on Human immunodeficiency virus 1 (assay: Antiviral activity against HIV1 isolate 061 harboring reverse transcriptase M41L/D67N/K70R/M184V/L210W/T215Y/K219E mutant gene by phenosense assay). Conditions: Human immunodeficiency virus 1, isolate 061.
Format: functional, organism-based
Outline: as §1

**Q.** Which EC50 does the source give for `Cc1cn([C@H]2C=C[C@@H](CO)O2)c(=O)[nH]c1=O` [STAVUDINE] here?
**A.** Its EC50 is 2400 nM.

Each molecule was assayed on Human immunodeficiency virus 1 (assay: Antiviral activity against HIV1 isolate 160 harboring reverse transcriptase S68G/V75(I/T)/F77L/Y115F/F116Y /Q151M mutant gene by phenosense assay). Conditions: Human immunodeficiency virus 1, isolate 160.
Format: functional, organism-based
Outline: as §1

**Q.** `Cc1cn([C@H]2C=C[C@@H](CO)O2)c(=O)[nH]c1=O` [STAVUDINE] was tested. Which EC50 did it give?
**A.** The EC50 was 5500 nM.

Each molecule was assayed on Human immunodeficiency virus 1 (assay: Antiviral activity against HIV1 isolate 166 harboring reverse transcriptase L74V mutant gene obtained as site-directed mutant of NL4-3 by phenosense assay). Conditions: Human immunodeficiency virus 1, isolate 166.
Format: functional, organism-based
Outline: as §1

**Q.** With `Cc1cn([C@H]2C=C[C@@H](CO)O2)c(=O)[nH]c1=O` [STAVUDINE] as the molecule, how does the EC50 read?
**A.** The EC50 was 630 nM.

These molecules were tested on Human immunodeficiency virus 1 (assay: Antiviral activity against HIV1 isolate 157 harboring reverse transcriptase L74V/M184V mutant gene by phenosense assay relative to wild type). Conditions: not given.
Format: functional
Outline: as §1

**Q.** `Cc1cn([C@H]2C=C[C@@H](CO)O2)c(=O)[nH]c1=O` [STAVUDINE] was tested. Which “fold change (FC)” value did it give?
**A.** Its value is 0.71.

The molecules below were run on Human immunodeficiency virus 1 (assay: Antiviral activity against HIV1 isolate 060 harboring reverse transcriptase M41L/D67N/K70R/L210W/T215Y/K219E mutant gene by phenosense assay relative to wild type). Conditions: not given.
Format: functional
Outline: as §1

**Q.** For `Cc1cn([C@H]2C=C[C@@H](CO)O2)c(=O)[nH]c1=O` [STAVUDINE], which “fold change (FC)” value is on record?
**A.** Its value is 3.1.

Each molecule was assayed on Human immunodeficiency virus 1 (assay: Antiviral activity against HIV1 isolate 220 harboring reverse transcriptase K70E/M184V mutant gene by phenosense assay). Conditions: Human immunodeficiency virus 1, isolate 220.
Format: functional, organism-based
Outline: as §2

**Q.** With `Cc1cn([C@H]2C=C[C@@H](CO)O2)c(=O)[nH]c1=O` [STAVUDINE] as the molecule, how does the EC50 read?
**A.** Its EC50 is 390 nM.

What follows are molecules tested on Human immunodeficiency virus 1 (assay: Antiviral activity against HIV1 isolate 188 harboring reverse transcriptase T215Y/M184V mutant gene by phenosense assay relative to wild type). Conditions: not given.
Format: functional
Outline: as §1

**Q.** Which “fold change (FC)” value does the source give for `Cc1cn([C@H]2C=C[C@@H](CO)O2)c(=O)[nH]c1=O` [STAVUDINE] here?
**A.** Its value is 1.1.

Each molecule was assayed on Human immunodeficiency virus 1 (assay: Antiviral activity against HIV1 isolate 174 harboring reverse transcriptase M184V mutant gene obtained as site-directed mutant of NL4-3 by phenosense assay). Conditions: Human immunodeficiency virus 1, isolate 174.
Format: functional, organism-based
Outline: as §1

**Q.** Which EC50 does the source give for `Cc1cn([C@H]2C=C[C@@H](CO)O2)c(=O)[nH]c1=O` [STAVUDINE] here?
**A.** The EC50 was 400 nM.

Each molecule was assayed on Human immunodeficiency virus 1 (assay: Antiviral activity against HIV1 isolate 185 harboring reverse transcriptase T215Y mutant gene by phenosense assay). Conditions: Human immunodeficiency virus 1, isolate 185.
Format: functional, organism-based
Outline: as §1

**Q.** How did the EC50 turn out when `Cc1cn([C@H]2C=C[C@@H](CO)O2)c(=O)[nH]c1=O` [STAVUDINE] was run?
**A.** Its EC50 is 830 nM.

The molecules below were run on Human immunodeficiency virus 1 (assay: Antiviral activity against HIV1 isolate 066 harboring reverse transcriptase 184V mutant gene by phenosense assay). Conditions: Human immunodeficiency virus 1, isolate 066.
Format: functional, organism-based
Outline: as §1

**Q.** With `Cc1cn([C@H]2C=C[C@@H](CO)O2)c(=O)[nH]c1=O` [STAVUDINE] as the molecule, how does the EC50 read?
**A.** Its EC50 is 460 nM.

Each molecule was assayed on Human immunodeficiency virus 1 (assay: Antiviral activity against HIV1 isolate 058 harboring reverse transcriptase M41L/D67N/K70R/L210W/T215F/K219Q mutant gene by phenosense assay relative to wild type). Conditions: not given.
Format: functional
Outline: as §1

**Q.** How did the “fold change (FC)” value turn out when `Cc1cn([C@H]2C=C[C@@H](CO)O2)c(=O)[nH]c1=O` [STAVUDINE] was run?
**A.** Its value is 3.7.

The molecules below were run on Human immunodeficiency virus 1 (assay: Antiviral activity against HIV1 isolate 204 harboring reverse transcriptase M41L/L210W/T215Y/M184V mutant gene by phenosense assay). Conditions: Human immunodeficiency virus 1, isolate 204.
Format: functional, organism-based
Outline: as §2

**Q.** Which EC50 does the source give for `Cc1cn([C@H]2C=C[C@@H](CO)O2)c(=O)[nH]c1=O` [STAVUDINE] here?
**A.** The EC50 was 1100 nM.

The molecules below were run on Human immunodeficiency virus 1 (assay: Antiviral activity against HIV1 isolate 058 harboring reverse transcriptase M41L/D67N/K70R/L210W/T215F/K219Q mutant gene by phenosense assay). Conditions: Human immunodeficiency virus 1, isolate 058.
Format: functional, organism-based
Outline: as §1

**Q.** For `Cc1cn([C@H]2C=C[C@@H](CO)O2)c(=O)[nH]c1=O` [STAVUDINE], which EC50 is on record?
**A.** Its EC50 is 2200 nM.

These molecules were tested on Human immunodeficiency virus 1 (assay: Antiviral activity against HIV1 isolate 061 harboring reverse transcriptase M41L/D67N/K70R/M184V/L210W/T215Y/K219E mutant gene by phenosense assay relative to wild type). Conditions: not given.
Format: functional
Outline: as §1

**Q.** With `Cc1cn([C@H]2C=C[C@@H](CO)O2)c(=O)[nH]c1=O` [STAVUDINE] as the molecule, how does the “fold change (FC)” value read?
**A.** Its value is 2.6.

Each molecule was assayed on Human immunodeficiency virus 1 (assay: Antiviral activity against HIV1 isolate 185 harboring reverse transcriptase T215Y mutant gene by phenosense assay relative to wild type). Conditions: not given.
Format: functional
Outline: as §1

**Q.** Which “fold change (FC)” value does the source give for `Cc1cn([C@H]2C=C[C@@H](CO)O2)c(=O)[nH]c1=O` [STAVUDINE] here?
**A.** Its value is 1.4.

Each molecule was assayed on Human immunodeficiency virus 1 (assay: Antiviral activity against HIV1 isolate 166 harboring reverse transcriptase L74V mutant gene obtained as site-directed mutant of NL4-3 by phenosense assay relative to wild type). Conditions: not given.
Format: functional
Outline: as §1

**Q.** With `Cc1cn([C@H]2C=C[C@@H](CO)O2)c(=O)[nH]c1=O` [STAVUDINE] as the molecule, how does the “fold change (FC)” value read?
**A.** Its value is 1.1.

Each molecule was assayed on Human immunodeficiency virus 1 (assay: Antiviral activity against HIV1 isolate 056 expressing wild type reverse transcriptase gene by phenosense assay). Conditions: Human immunodeficiency virus 1, isolate 056.
Format: functional, organism-based
Outline: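 In the PhenoSense recombinant virus assay, virus was tested against increasing drug concentrations. EC50 came from the inhibition curve and was compared with a drug-sensitive reference virus.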

**Q.** How did the EC50 turn out when `Cc1cn([C@H]2C=C[C@@H](CO)O2)c(=O)[nH]c1=O` [STAVUDINE] was run?
**A.** Its EC50 is 510 nM.
